ChEMBL document CHEMBL4334464, “From Phenylthiazoles to Phenylpyrazoles: Broadening the Antibacterial Spectrum toward Carbapenem-Resistant Bacteria” (J Med Chem, 2019)
Calls of active or inactive are those of the source. The rule behind the calls is not given here.

How the values were obtained:
[1] = Apparent permeability across basolateral to apical side in human Caco2 cells after 2 hrs by LC/MS/MS analysis; format: ADME, cell-based; details: Caco-2
[2] = Half life in human liver microsomes in presence of NADPH by LC/MS/MS analysis; format: ADME, Microsome
[3] = Stability in human liver microsomes assessed as compound remaining incubated for 30 mins in absence of NADPH by LC/MS/MS analysis; format: ADME, Microsome; details: read-out: Stability
Summary of the method: (§1)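 Two independent runs (1st and 2nd) were done at each time point, and the mean percent remaining is reported. Incubations were run both with and without NADPH. Half-life and intrinsic clearance (Clint) were derived from the time-course data.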

[4] = Stability in human liver microsomes assessed as compound remaining incubated for 45 mins in absence of NADPH by LC/MS/MS analysis; format: ADME, Microsome; details: read-out: Stability; summary of the method: as §1
[5] = Stability in human liver microsomes assessed as compound remaining incubated for 30 mins in presence of NADPH by LC/MS/MS analysis; format: ADME, Microsome; details: read-out: Stability; summary of the method: as §1
[6] = Stability in human liver microsomes assessed as compound remaining incubated for 15 mins in presence of NADPH by LC/MS/MS analysis; format: ADME, Microsome; details: read-out: Stability; summary of the method: as §1
[7] = Half life in human liver microsomes in absence of NADPH by LC/MS/MS analysis; format: ADME, Microsome
[8] = Efflux ratio of apparent permeability across basolateral to apical side over apical to basolateral side in human Caco2 cells after 2 hrs by LC/MS/MS analysis; format: ADME, cell-based; details: Caco-2
[9] = Stability in human liver microsomes assessed as compound remaining incubated for 60 mins in presence of NADPH by LC/MS/MS analysis; format: ADME, Microsome; details: read-out: Stability; summary of the method: as §1
[10] = Stability in human liver microsomes assessed as compound remaining measured immediately in presence of NADPH by LC/MS/MS analysis; format: ADME, Microsome; details: read-out: Stability; summary of the method: as §1
[11] = Stability in human liver microsomes assessed as compound remaining incubated for 60 mins in absence of NADPH by LC/MS/MS analysis; format: ADME, Microsome; details: read-out: Stability; summary of the method: as §1
Staphylococcus aureus [12] = experiment: Antibacterial activity against methicillin-resistant Staphylococcus aureus NRS123-USA400 clinical isolates assessed as ratio of MIC after and before 14 serial passages by broth microdilution assay; format: functional
Summary of the method: (§2)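 MRSA USA400 was serially passaged over a 14-day period in the presence of each compound or control antibiotic. MIC was determined by broth microdilution after each passage. A four-fold rise in MIC was taken as a sign of resistance.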

Staphylococcus aureus [13] = experiment: Antibacterial activity against methicillin-resistant Staphylococcus aureus NRS123-USA400 clinical isolates assessed as ratio of MIC after and before 8 serial passages by broth microdilution assay; format: functional; summary of the method: as §2
[14] = Intrinsic clearance in human liver microsomes in presence of NADPH by LC/MS/MS analysis; format: ADME, Microsome; details: read-out: CLH
[15] = Apparent permeability across apical to basolateral side in human Caco2 cells after 2 hrs by LC/MS/MS analysis; format: ADME, cell-based; details: Caco-2
[16] = Stability in human liver microsomes assessed as compound remaining measured immediately in absence of NADPH by LC/MS/MS analysis; format: ADME, Microsome; details: read-out: Stability; summary of the method: as §1
Staphylococcus aureus [17] = experiment: Antibacterial activity against methicillin-resistant Staphylococcus aureus NRS123-USA400 clinical isolates assessed as ratio of MIC after and before 10 serial passages by broth microdilution assay; format: functional; summary of the method: as §2
Salmonella enteritidis = experiment: Antibacterial activity against Salmonella enteritidis ATCC 14028 infected in mouse J774 cells assessed as reduction in intracellular bacterial cells at 2 times MIC incubated for 24 hrs followed by re-plating on TSA plate and measured after 18 to 22 hrs relative to control; format: functional, Salmonella enterica subsp. enterica serovar Enteritidis; set-up: scale not given: the % may be the effect or the level left
Summary of the method: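 J774 murine macrophages infected with Salmonella enteritidis ATCC 14028, then treated at 2×MIC for 24 h, in triplicate. Read-out is the percent reduction in intracellular colony forming units versus the untreated control.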

[18] = Clearance in Sprague-Dawley rat at 5 mg/kg, iv administered as bolus dose measured over 12 hrs by LC-MS/MS analysis; format: ADME, organism-based; details: in vivo
[19] = Half life in Sprague-Dawley rat at 5 mg/kg, iv administered as bolus dose measured over 12 hrs by LC-MS/MS analysis; format: ADME, organism-based; details: in vivo
Staphylococcus aureus [20] = experiment: Antibacterial activity against methicillin-resistant Staphylococcus aureus NRS123-USA400 clinical isolates over 14 serial passages by broth microdilution assay; format: functional, organism-based; summary of the method: as §2
Staphylococcus aureus [21] = experiment: Potency index, ratio of compound effect to vancomycin effect for antibiofilm activity against methicillin-resistant Staphylococcus aureus NRS384-USA300 clinical isolates at 0.5 times MIC; format: functional

| SMILES | Papp B→A at 2 h [1] | half-life [2] | remaining at 0.5 h [3] | remaining at 0.75 h [4] | remaining at 0.5 h [5] | remaining at 0.25 h [6] | half-life [7] | efflux ratio at 2 h [8] | remaining at 1 h [9] | remaining at 0 min [10] | remaining at 1 h [11] | microsomal CLint [14] | Papp A→B at 2 h [15] | remaining at 0 min [16] | Activity (Salmonella enteritidis) | also measured |
| --- | --- | --- | --- | --- | --- | --- | --- | --- | --- | --- | --- | --- | --- | --- | --- | --- |
| C/C(=N\NC1=NCCN1)c1cnn(-c2ccc(C#CC3CCCC3)cc2)c1C | 0.15 ×10⁻⁶ cm/s | 2.55 h | 97% | 97% | 92% | 99% | 20.3 h | 1.5 | 79% | 100% | 97% | 42.3 µL/min/mg | 0.1 ×10⁻⁶ cm/s | 100% |  | Ratio (Staphylococcus aureus [12]): 2; Ratio (Staphylococcus aureus [13]): 1 |
| C/C(=N\NC(=N)N)c1cnn(-c2ccc(C#Cc3ccccc3)cc2)c1C |  |  |  |  |  |  |  |  |  |  |  |  |  |  | 70% | Ratio (Staphylococcus aureus [17]): 1 |
| C/C(=N\NC(=N)N)c1cnn(-c2ccc(C#CC3CCCC3)cc2)c1C | 0.01 ×10⁻⁶ cm/s | 3.23 h | 99% | 99% | 92% | 93% | 8.42 h | 1 | 82% | 100% | 91% | 35.8 µL/min/mg | 0.01 ×10⁻⁶ cm/s | 100% | 98% | clearance [18]: 16.7 mL/min; half-life [19]: 10.5 h; Activity (Staphylococcus aureus [20]): Active; Ratio (Staphylococcus aureus [21]): 2 |
